Screening results as filed in PubChem BioAssay.
A selection: hits, their analogues and other compounds. The true share with any hit is near 4.8%.
SKKanGAS inh: blocks kanamycin growth of S. pyogenes SKKanGAS strain; inhibition, % at 7.5 µM; BacTiter-Glo, 6 h; hit rate 1.3% among 300,000;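 active means mean replicate score, as percent of positive control median, at least 50; inconclusive means mean below 50 but one replicate at or above 50; inactive means mean and every replicate below 50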;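 further: strain carries kanamycin resistance gene driven by streptokinase promoter and grows in 40 µg/ml kanamycin; loss of luminescence reflects streptokinase promoter inhibition or plain growth inhibition; 0% = median of DMSO wells and 100% = positive control at its reference dose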
CHOP UPR activ: activators of apoptotic arm of unfolded protein response (CHOP). CHO-CHOP luciferase reporter, UPR activation, luminescence; percent of tunicamycin response over DMSO baseline. activation, % at 10 µM. hit rate 0.34% among 330,000;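 active means at 10 µM dose, activation of 40% or more, normalized to positive control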;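 further: 100% = tunicamycin at 10 µg/mL and 0% = DMSO alone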
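Assay system: CHO cells with stable CHOP pathway luciferase reporter; Buffer or medium: F12 plus 10% serum; Times: 16-18 h cell attachment, then 6 h compound exposure, 37 °C; Signal: luciferase luminescence; Read-out basis: percent activation relative to tunicamycin control; Control set: tunicamycin high control, DMSO low control.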
UPR XBP1 act: activators of adaptive arm of unfolded protein response (XBP1); CHO-XBP1 luciferase reporter, IRE1-XBP1 UPR activation, luminescence; percent of tunicamycin response, DMSO as zero; activation, % at 20 µM; hit rate 0.33% among 330,000;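 active means versus positive control, 20 µM dose yields 30% or more activation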;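 further: 100% = tunicamycin at 10 µg/mL and 0% = DMSO only wells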
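Test system: CHO-XBP1 luciferase reporter cells | Buffer or medium: Serum-containing F12 medium, 10% FBS | Schedule: 6 h compound exposure at 37 °C, 5% CO2 | Detection: Steady-Glo luciferase glow luminescence, 10 min after reagent addition | Read-out basis: Activation, % of tunicamycin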
Mdm2-MdmX inh: inhibitors of human Mdm2/MdmX interaction. O15151+Q00987. SaOS-2 split-luciferase Mdm2/MdmX complementation, luminescence. inhibition, % at 8 µM. hit rate 3% among 330,000. AID 485346;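 active means inhibition of at least 50% at 8 µM in the primary screen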
Target sequence (O15151 whole entry, looked up): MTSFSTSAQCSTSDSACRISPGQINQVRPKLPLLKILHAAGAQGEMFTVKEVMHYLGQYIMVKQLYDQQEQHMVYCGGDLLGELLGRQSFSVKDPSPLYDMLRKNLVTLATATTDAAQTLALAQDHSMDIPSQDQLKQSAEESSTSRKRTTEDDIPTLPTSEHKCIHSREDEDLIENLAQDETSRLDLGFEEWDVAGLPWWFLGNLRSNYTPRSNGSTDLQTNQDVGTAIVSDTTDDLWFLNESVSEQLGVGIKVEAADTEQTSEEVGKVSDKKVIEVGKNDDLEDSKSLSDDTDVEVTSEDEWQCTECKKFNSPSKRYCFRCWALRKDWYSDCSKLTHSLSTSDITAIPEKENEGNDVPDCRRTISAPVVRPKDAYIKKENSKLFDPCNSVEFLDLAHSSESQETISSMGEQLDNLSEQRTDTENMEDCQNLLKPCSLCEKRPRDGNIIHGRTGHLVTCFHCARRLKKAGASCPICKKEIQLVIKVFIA
Target sequence (Q00987 whole entry, looked up): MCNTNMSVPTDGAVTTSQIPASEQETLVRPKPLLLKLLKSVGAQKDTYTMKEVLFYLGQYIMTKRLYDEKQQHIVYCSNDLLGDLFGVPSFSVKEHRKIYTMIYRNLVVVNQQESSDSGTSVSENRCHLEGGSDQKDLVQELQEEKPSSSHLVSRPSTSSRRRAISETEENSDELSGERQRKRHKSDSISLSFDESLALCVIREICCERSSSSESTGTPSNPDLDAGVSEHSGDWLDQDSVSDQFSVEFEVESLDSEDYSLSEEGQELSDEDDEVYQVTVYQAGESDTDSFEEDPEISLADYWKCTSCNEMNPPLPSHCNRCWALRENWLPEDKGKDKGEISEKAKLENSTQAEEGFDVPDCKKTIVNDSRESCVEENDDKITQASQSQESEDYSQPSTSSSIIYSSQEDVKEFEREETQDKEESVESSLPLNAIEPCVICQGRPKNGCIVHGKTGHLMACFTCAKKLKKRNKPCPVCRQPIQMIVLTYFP
Beta apoptosis: blocks beta cell apoptosis; INS-1E cytokine-induced death, ATP luminescence, 48 h; percent of positive-control rescue, neutral wells zero; protection from apoptosis, % (no concentration beside the values); hit rate 0.8% among 300,000; AID 435005;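 active means Every replicate reaches about 75%, or at least half do and their mean reaches it too, limit read from the data; inconclusive means At least half of replicates reach the limit but their mean does not; inactive means Under half of replicates reach the limit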;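 further: 0% = cytokine-treated negative control wells and 100% = positive control rescue; higher means more ATP so stronger rescue from cytokine killing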
CSC inhib: blocks cancer stem cells; cancer stem cell-like cells viability, luminescence; hit rate 1.1% among 300,000; inhibition, % at 7.5 µM; in the data active means inhibition above about 75%; inconclusive means no clear call, values can overlap the other calls; tested in HMLE shEcad cells
* marks the source's active call; other numbers are inactive results; ? = inconclusive; / = no result given.

SMILES | SKKanGAS inh | CHOP UPR activ | UPR XBP1 act | Mdm2-MdmX inh | Beta apoptosis | CSC inhib
COc1ccc(-c2nnc(SCC(=O)NC3CCCCC3)n2N)cc1 | / | 1 | -1 | -25 | / | /
COc1ccc(C(=O)Oc2cc(C)c(CN3CCOCC3)cc2C)cc1OC | 2 | -2 | -7 | 24 | 1 | -6
CC(C)c1ccc(NC(=O)c2cc(S(=O)(=O)NCC3COc4ccccc4O3)ccc2F)cc1 (stereo not given) | 69* | 1 | -3 | 26 | 58 | 123*
O=C(Nc1ccc(O)c(-c2nc3ccccc3o2)c1)C1(c2ccc(Br)cc2)CCCC1 | 7 | -1 | -2 | 20 | 4 | 84*
COCCOC1CCN(C(=O)c2cc(COc3ccc(-n4cncn4)cc3)on2)CC1 | -4 | 5 | -5 | 13 | -4 | 7
FC(F)(F)c1cc(-c2ccc(Cl)cc2)nc(NCc2cccnc2)n1 | -2 | 1 | 0 | 16 | 6 | 77*
CN(CC(=O)Nc1cccc(F)c1)C(=O)CCc1nc2ccccc2c(=O)[nH]1 | -9 | -2 | -4 | 13 | -7 | -10
Cc1ccc(Cl)cc1N1CCN(C(CC(C)C)c2nnnn2CC2CCCO2)CC1 (stereo not given) | -3 | 1 | 0 | 24 | 5 | 101*
CC(C)(O)C(=O)NNC(=S)Nc1cccc(C(F)(F)F)c1 | -6 | -1 | -3 | -9 | 6 | -6
COC(=O)c1cc(-c2ccc(Br)cc2)c2c(=O)[nH]c(=O)n(C)c2n1 | 62* | -1 | 7 | 43 | 6 | -3
O=c1cc(N2CCCCC2)c(-c2ccccc2)nn1Cc1cccc(Cl)c1 | 52* | -2 | -3 | -15 | / | 88*
O=C(NCc1ccccc1)C1=C[C@H](c2csc3ccccc23)C[C@H](OCCCCO)O1 | 17 | 1 | -2 | 44 | 75* | 16
Cc1nn(-c2ccc3ccccc3c2)c(=O)c2ccccc12 | 11 | 2 | 4 | -103 | 4 | -3
CCCCCCSc1cc(-c2nc3cnccn3c2NCc2ccccc2)ccc1OC | 65* | 2 | 1 | 25 | -5 | /
CN1CCC(OC(=O)c2cccc(Cl)c2)CC1 | -2 | 0 | -1 | 0 | -10 | 117*
CCCCN(C(=O)C1CCCC1)c1c(N)n(CC(C)C)c(=O)[nH]c1=O | / | 0 | -4 | 9 | 1 | /
COc1ccc(/C=C2/SC(=O)N(CCC(=O)Nc3ccc(C)cc3)C2=O)cc1OC | 1 | 0 | 3 | 30 | 37 | 31
COc1ccc(CCNC(=O)CSc2nc3ccsc3c(=O)n2CC2CCC(C(=O)O)CC2)cc1OC (stereo not given) | 5 | 0 | -1 | 18 | -2 | 9
CC(C)(C)c1ccc(C(=O)Nc2ccc(F)cc2)s1 | 53* | 7 | 3 | -181 | -3 | 28
Cn1cc(CN2CCC(n3nccc3NC(=O)CCOc3ccccc3)CC2)cn1 | -2 | -1 | -2 | -1 | 4 | -4
O=c1nccc(N/N=C/c2ccccc2O)[nH]1 | 12 | 2 | -2 | 32 | 125* | 8
O=C(Nc1ccc2nc3n(c(=O)c2c1)CCCCC3)C(=O)N1CCN(c2ccccc2F)CC1 | -2 | 2 | 4 | -8 | 2 | 14
CC(C)(C)c1cc(C(=O)NC2CC2)n(Cc2ccc(F)cc2)n1 | -4 | 0 | -3 | 9 | -1 | 0
CCN1C[C@@H]2[C@@H]3C(=O)N(Cc4ccccc4)C(=O)[C@@H]3[C@](Cc3ccccc3)(C(=O)OC)N2C1=NC | / | 3 | 1 | 7 | / | /
CCOC(=O)c1ccc(NC(=O)N2CCN(Cc3ccccc3)CC2)cc1 | -5 | 1 | -1 | -24 | -2 | 3
SMILES | SKKanGAS inh | CHOP UPR activ | UPR XBP1 act | Mdm2-MdmX inh | Beta apoptosis | CSC inhib
COc1ccc(-c2ccc(SC)nn2)cc1 | 45 | -7 | -5 | -29 | 60 | 80*
O=C(Nc1nnc(-c2ccccc2)o1)c1cccc(N2C(=O)CCC2=O)c1 | 0 | -1 | -1 | 0 | / | -1
CCc1ccc(S(=O)(=O)Nc2ccc(O)c3ccccc23)cc1 | 8 | 9 | 0 | 34 | ? | 92*
COc1ccc(-c2ccc3c(c2)S(=O)(=O)c2cccc(C(=O)NCc4ccccc4Cl)c2C3=O)cc1OC | / | -2 | -3 | 22 | 14 | -5
CC(=O)Oc1cc2c3c(c1)/C(=C1/SC(=S)NC1=O)C(=O)N3C(C)(C)C=C2C | 82* | -1 | -2 | 10 | 12 | 16
Cc1ccc(N(CC(=O)N/N=C/c2cccnc2)S(=O)(=O)c2ccccc2)cc1 | -8 | -2 | -1 | 4 | -1 | -14
O=C(C/C=N\O)Nc1ccc(Oc2ccccc2)cc1 | 6 | 4 | -2 | -1 | -6 | -4
N#Cc1ccc(C(=O)N2CCN(C(=O)C3CCCO3)CC2)cc1 (stereo not given) | / | 0 | -2 | 17 | / | /
Cc1ccc(OCCCCn2cnc3ccccc32)cc1 | 20 | 1 | -2 | -36 | 11 | 2
Cc1ccccc1C(=O)Oc1ccc(Sc2ccc(O)cc2)cc1 | 96* | 4 | 2 | 24 | 7 | 25
C=CCOCCn1[nH]c2ccccc2c1=O | / | 0 | 1 | -11 | -13 | -20
O=C(NNc1nc(-c2ccccc2)cs1)c1cccs1 | 22 | 2 | -1 | 37 | -1 | 21
CNC(=O)CN(c1ccc(C23CC4CC(CC(C4)C2)C3)cc1)S(C)(=O)=O | -3 | -2 | 2 | -3 | 4 | 51
CCOc1cccc(/C=C/c2ccc3cccc(O)c3n2)c1OC | 98* | 25 | 7 | 11 | / | ?
O=C(Oc1ccc(Cl)c2cccnc12)c1cccc([N+](=O)[O-])c1 | 27 | 20 | 8 | -1 | 2 | 108*
Cc1ccc(/C(N)=N/OC(=O)C(C)c2ccc([N+](=O)[O-])cc2)cc1 (stereo not given) | 1 | -1 | -2 | -21 | 0 | 3
COc1cc2ccccc2cc1C(=O)Nc1ccc(Cc2ccncc2)cc1 | 26 | 3 | 0 | 29 | 32 | 97*
Cc1nn(Cc2ccc(Cl)c(Cl)c2)c(C)c1NC(=O)c1cc(-c2ccc3c(c2)OCO3)on1 | 34 | 0 | 13 | 34 | 19 | 81*
CC1(C)Cc2c(cnn2-c2ccccc2)-c2c1c1ccccc1n2CC(O)CCl (stereo not given) | 64* | 1 | -3 | 16 | -3 | 10
COc1ccc(C(=O)NC(=S)N(C)C2CCCCC2)cc1Br | 73* | 3 | -1 | 37 | 12 | 21
COc1cc(OC)cc(-c2cc3ccc(OC)cc3cn2)c1 | / | 2 | 2 | -147 | 36 | 94*
